ChEMBL document CHEMBL5260824, “9-Deazapurines as Broad-Spectrum Inhibitors of the ABC Transport Proteins P-Glycoprotein, Multidrug Resistance-Associated Protein 1, and Breast Cancer Resistance Protein” (J Med Chem, 2017)

Tests used:
[1] = molecular target: ATP-dependent translocase ABCB1 (Homo sapiens, UniProt P08183); assay: Inhibition of P-gp (unknown origin) incubated for 30 mins by calcein AM analysis
In short: (§1)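 A2780/ADR cells (doxorubicin-selected, P-gp overexpressing), about 30,000 per well in Krebs-HEPES buffer pH 7.4, incubated 30 min at 37 °C with compound (100 nM–100 µM added solutions). Calcein AM (3.125 µM solution added) then fluorescence read every 60 s at 37 °C, ex 485/em 520 nm; slope over minutes 5–30 plotted vs log concentration. Cyclosporine A 10 µM = 100% inhibition, buffer = 0%.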

[2] = molecular target: T1, Broad substrate specificity ATP-binding cassette transporter ABCG2 (Homo sapiens, UniProt Q9UNQ0); assay: Inhibition of BCRP (unknown origin) expressed in dog MDCK-II cells using pheophorbide A as substrate preincubated for 20 mins followed by substrate addition and measured after 120 mins by flow cytometry analysis; assay type: cell-based
T1 sequence (Q9UNQ0 whole entry): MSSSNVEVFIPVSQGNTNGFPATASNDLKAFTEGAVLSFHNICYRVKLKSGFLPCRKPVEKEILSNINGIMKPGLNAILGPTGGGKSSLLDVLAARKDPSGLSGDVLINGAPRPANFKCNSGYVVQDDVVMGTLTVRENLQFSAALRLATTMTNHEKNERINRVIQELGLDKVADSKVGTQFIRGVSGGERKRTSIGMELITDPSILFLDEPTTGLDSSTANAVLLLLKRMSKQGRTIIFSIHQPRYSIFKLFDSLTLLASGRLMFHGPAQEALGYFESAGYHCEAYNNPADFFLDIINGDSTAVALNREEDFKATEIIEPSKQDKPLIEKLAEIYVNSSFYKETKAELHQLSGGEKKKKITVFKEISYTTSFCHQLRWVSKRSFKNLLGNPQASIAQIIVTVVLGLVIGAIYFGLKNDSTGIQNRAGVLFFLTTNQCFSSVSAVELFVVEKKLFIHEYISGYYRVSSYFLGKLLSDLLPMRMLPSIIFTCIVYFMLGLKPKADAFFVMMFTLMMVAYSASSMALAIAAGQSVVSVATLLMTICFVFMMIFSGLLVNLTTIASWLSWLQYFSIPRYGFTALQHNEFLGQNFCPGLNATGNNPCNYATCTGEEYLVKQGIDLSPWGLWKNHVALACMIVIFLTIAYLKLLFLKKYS
In short: (§2)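 MDCK II cells transfected with human wild-type BCRP cDNA C-terminally fused to GFP, grown in DMEM/10% FBS. About 45,000 cells per well preincubated 20 min at 37 °C, 5% CO2 with compound (100 nM–100 µM added solutions), then pheophorbide A (5 µM solution added) for 120 min to steady state. Resuspended; flow cytometry, 488 nm excitation, FL3 (≥670 nm); GFP in FL1. Reference inhibitor 24 at 10 µM = 100%.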

[3] = molecular target: T2, MRP1 (Homo sapiens, UniProt P33527); assay: Inhibition of MRP1 in human NCI-H69AR cells at 10 uM incubated for 180 mins in presence of daunorubicin by flow cytometry analysis relative to control; assay type: cell-based; settings: probe daunorubicin
T2 sequence (P33527 whole entry): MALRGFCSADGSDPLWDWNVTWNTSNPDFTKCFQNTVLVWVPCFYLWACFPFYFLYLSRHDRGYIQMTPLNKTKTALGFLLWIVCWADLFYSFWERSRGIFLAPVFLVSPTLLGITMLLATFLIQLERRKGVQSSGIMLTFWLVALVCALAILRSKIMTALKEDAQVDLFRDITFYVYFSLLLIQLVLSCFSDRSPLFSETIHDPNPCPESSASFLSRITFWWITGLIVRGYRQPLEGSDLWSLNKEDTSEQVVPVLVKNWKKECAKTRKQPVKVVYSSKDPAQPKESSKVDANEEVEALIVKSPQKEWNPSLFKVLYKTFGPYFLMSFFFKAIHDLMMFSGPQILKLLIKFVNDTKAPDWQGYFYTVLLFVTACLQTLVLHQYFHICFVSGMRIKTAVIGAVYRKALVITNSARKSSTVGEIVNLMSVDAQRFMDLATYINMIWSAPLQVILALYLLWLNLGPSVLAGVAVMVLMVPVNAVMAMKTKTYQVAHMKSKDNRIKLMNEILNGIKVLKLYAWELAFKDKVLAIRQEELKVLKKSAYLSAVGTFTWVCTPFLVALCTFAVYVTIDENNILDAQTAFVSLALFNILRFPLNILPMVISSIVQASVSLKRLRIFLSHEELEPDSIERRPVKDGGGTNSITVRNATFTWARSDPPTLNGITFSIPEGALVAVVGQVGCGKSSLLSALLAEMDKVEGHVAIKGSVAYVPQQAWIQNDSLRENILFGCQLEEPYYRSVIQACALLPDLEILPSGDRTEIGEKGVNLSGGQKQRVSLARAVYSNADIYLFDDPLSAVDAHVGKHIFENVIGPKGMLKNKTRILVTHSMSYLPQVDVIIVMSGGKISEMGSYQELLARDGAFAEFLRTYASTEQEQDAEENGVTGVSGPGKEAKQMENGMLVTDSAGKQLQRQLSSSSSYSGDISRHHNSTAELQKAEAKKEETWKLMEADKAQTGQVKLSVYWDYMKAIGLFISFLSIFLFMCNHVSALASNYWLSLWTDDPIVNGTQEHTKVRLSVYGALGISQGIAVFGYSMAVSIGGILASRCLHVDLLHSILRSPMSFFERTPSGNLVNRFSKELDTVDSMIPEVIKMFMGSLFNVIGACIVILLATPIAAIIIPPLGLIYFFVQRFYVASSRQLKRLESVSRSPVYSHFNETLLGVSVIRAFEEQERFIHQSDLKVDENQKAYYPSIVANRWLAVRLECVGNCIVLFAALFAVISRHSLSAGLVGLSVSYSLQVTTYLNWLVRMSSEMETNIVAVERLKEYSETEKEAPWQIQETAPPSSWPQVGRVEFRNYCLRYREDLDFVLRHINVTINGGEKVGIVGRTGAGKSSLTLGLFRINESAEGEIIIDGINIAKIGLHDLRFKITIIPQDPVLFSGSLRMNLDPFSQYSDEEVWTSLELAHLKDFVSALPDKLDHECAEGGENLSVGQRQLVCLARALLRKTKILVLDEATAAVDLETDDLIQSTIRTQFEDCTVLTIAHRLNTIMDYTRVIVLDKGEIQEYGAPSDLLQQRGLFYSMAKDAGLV
In short: (§3)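 H69AR cells (doxorubicin-selected small cell lung cancer, RPMI-1640/20% FBS), about 60,000 per well, preincubated 15 min with compound (100 nM–100 µM added solutions, in unsupplemented medium), then daunorubicin (30 µM solution added); steady state after 180 min, 37 °C, 5% CO2. Cells resuspended; flow cytometry, 488 nm excitation, FL3 (≥670 nm). Reference inhibitor 75 at 10 µM = 100%; Imax relative to it.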

[4] = molecular target: T3, BCRP (ABCG2) (Homo sapiens, UniProt Q9UNQ0); assay: Inhibition of BCRP (unknown origin) expressed in dog MDCK-II cells at 10 uM using pheophorbide A as substrate preincubated for 20 mins followed by substrate addition and measured after 120 mins by flow cytometry analysis relative to control; assay type: cell-based; settings: probe pheophorbide A; in short: as §2
T3 sequence (Q9UNQ0 whole entry): T1 sequence (Q9UNQ0 whole entry)

[5] = molecular target: T4, P-gp (ABCB1) (Homo sapiens, UniProt P08183); assay: Inhibition of P-gp (unknown origin) expressed in dog MDCK-MDR1cells assessed as maximum inhibition at 10 uM by calcein AM accumulation assay relative to control; assay type: cell-based; settings: MDCK-MDR1 cells, probe calcein AM
T4 sequence (P08183 whole entry): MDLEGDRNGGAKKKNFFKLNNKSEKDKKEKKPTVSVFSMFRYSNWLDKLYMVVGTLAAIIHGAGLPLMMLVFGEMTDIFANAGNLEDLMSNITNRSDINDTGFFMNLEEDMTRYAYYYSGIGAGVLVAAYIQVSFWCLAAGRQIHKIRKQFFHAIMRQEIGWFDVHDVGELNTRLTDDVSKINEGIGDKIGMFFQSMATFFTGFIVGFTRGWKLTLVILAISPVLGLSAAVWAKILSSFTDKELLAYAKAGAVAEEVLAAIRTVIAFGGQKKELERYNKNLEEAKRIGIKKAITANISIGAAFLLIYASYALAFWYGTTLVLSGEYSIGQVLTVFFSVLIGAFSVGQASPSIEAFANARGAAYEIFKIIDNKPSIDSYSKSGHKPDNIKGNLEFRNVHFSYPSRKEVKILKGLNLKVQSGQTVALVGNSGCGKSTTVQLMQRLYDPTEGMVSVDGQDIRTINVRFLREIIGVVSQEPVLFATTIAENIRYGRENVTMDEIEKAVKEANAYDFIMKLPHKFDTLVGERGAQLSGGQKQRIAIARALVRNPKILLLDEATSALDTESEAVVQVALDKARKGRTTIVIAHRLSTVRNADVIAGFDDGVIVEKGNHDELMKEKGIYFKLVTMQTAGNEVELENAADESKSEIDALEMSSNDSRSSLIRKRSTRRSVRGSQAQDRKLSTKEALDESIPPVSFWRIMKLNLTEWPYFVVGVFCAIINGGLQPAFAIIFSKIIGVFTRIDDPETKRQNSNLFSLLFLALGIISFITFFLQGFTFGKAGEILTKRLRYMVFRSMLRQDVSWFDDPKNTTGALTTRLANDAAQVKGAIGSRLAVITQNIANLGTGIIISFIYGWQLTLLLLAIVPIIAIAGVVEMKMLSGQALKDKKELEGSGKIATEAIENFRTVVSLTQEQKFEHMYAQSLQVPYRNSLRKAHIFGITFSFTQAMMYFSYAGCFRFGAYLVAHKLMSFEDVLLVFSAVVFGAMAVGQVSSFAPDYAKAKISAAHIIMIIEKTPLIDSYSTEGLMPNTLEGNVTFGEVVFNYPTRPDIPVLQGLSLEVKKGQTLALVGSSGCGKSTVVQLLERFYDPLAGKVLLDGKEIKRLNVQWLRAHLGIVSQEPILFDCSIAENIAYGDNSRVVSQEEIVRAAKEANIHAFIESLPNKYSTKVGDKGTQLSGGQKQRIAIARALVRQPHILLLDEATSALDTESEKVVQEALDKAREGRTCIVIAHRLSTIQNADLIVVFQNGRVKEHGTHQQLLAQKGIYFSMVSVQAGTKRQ

[6] = molecular target: Multidrug resistance-associated protein 1 (Homo sapiens, UniProt P33527); assay: Inhibition of MRP1 in human NCI-H69AR cells incubated for 180 mins in presence of daunorubicin by flow cytometry analysis; assay type: cell-based; in short: as §3
Multidrug resistance-associated protein 1, sequence (P33527 whole entry): as the sequence (P33527 whole entry) above

[7] = molecular target: T4, P-gp (ABCB1); assay: Inhibition of P-gp (unknown origin) at 10 uM incubated for 30 mins by calcein AM analysis relative to control; settings: probe calcein AM; in short: as §1
[8] = molecular target: T2, MRP1; assay: Inhibition of MRP1 in human NCI-H69AR cells assessed as maximum inhibition at 10 uM incubated for 180 mins in presence of daunorubicin by flow cytometry analysis relative to control; assay type: cell-based; settings: probe daunorubicin; in short: as §3

ATP-dependent translocase ABCB1, sequence (P08183 whole entry): as the sequence (P08183 whole entry) above

c1ccc(CN2CCN(c3ncnc4c3[nH]c3ccccc34)CC2)cc1
IC50 [1]: 9.49 µM | IC50 [2]: 6.08 µM | inhibition at 3 h, 10 µM [3]: > 25% | inhibition at 2 h, 10 µM [4]: > 25% | inhibition at 10 µM [5]: 30% | IC50 [6]: 0.363 µM | inhibition at 0.5 h, 10 µM [7]: > 25% | inhibition at 3 h, 10 µM [8]: 60%

N#Cc1c2n(c3c(N4CCN(CCc5ccccc5)CC4)ncnc13)CCCC2
IC50 [1]: 9.63 µM

N#Cc1c2n(c3c(N4CCN(Cc5ccc6c(c5)OCO6)CC4)ncnc13)CCCC2
IC50 [1]: 13.9 µM | IC50 [2]: 14.6 µM | inhibition at 3 h, 10 µM [3]: > 25% | inhibition at 2 h, 10 µM [4]: > 25% | IC50 [6]: 0.322 µM | inhibition at 0.5 h, 10 µM [7]: > 25%

CCn1cc(C#N)c2ncnc(N3CCN(CCc4c[nH]c5ccccc45)CC3)c21
IC50 [2]: 13.8 µM | inhibition at 3 h, 10 µM [3]: > 25% | inhibition at 2 h, 10 µM [4]: > 25% | IC50 [6]: 0.855 µM

N#Cc1c2n(c3c(N4CCN(CCc5ccncc5)CC4)ncnc13)CCCCC2
IC50 [2]: 12.4 µM | inhibition at 3 h, 10 µM [3]: 25% | inhibition at 2 h, 10 µM [4]: > 25% | IC50 [6]: 1.14 µM | inhibition at 0.5 h, 10 µM [7]: > 25%

COc1ccccc1-n1cc(C#N)c2ncnc(N3CCN(Cc4ccccc4)CC3)c21
IC50 [1]: 19.1 µM | IC50 [2]: 37.9 µM | inhibition at 3 h, 10 µM [3]: > 25% | inhibition at 2 h, 10 µM [4]: > 25% | IC50 [6]: 0.327 µM | inhibition at 0.5 h, 10 µM [7]: > 25%

CCOc1ccc(-n2cc(C#N)c3ncnc(N4CCN(CCc5ccccc5)CC4)c32)cc1
inhibition at 3 h, 10 µM [3]: > 25% | inhibition at 2 h, 10 µM [4]: > 25% | IC50 [6]: 1.32 µM | inhibition at 0.5 h, 10 µM [7]: > 25%

N#Cc1c2n(c3c(N4CCN(Cc5ccc6c(c5)OCO6)CC4)ncnc13)CCCCC2
IC50 [1]: 5.71 µM | IC50 [2]: 23.7 µM | inhibition at 3 h, 10 µM [3]: > 25% | inhibition at 2 h, 10 µM [4]: > 25% | IC50 [6]: 1.02 µM | inhibition at 0.5 h, 10 µM [7]: > 25%

N#Cc1cn(-c2ccccc2)c2c(N3CCN(CCc4c[nH]c5ccccc45)CC3)ncnc12
IC50 [1]: 1.28 µM | inhibition at 3 h, 10 µM [3]: > 25% | inhibition at 2 h, 10 µM [4]: > 25% | IC50 [6]: 0.328 µM | inhibition at 0.5 h, 10 µM [7]: > 25%

N#Cc1cn(CCc2ccccc2)c2c(N3CCN(CCc4c[nH]c5ccccc45)CC3)ncnc12
IC50 [1]: 1.64 µM | IC50 [2]: 1.39 µM | inhibition at 3 h, 10 µM [3]: > 25% | inhibition at 2 h, 10 µM [4]: > 25% | IC50 [6]: 0.524 µM | inhibition at 0.5 h, 10 µM [7]: > 25%

N#Cc1c2n(c3c(N4CCN(c5ccccn5)CC4)ncnc13)CCCC2
IC50 [2]: 4.86 µM | inhibition at 3 h, 10 µM [3]: 25% | inhibition at 2 h, 10 µM [4]: > 25% | IC50 [6]: 1.02 µM | inhibition at 0.5 h, 10 µM [7]: > 25%

c1ccc(CCN2CCN(c3ncnc4c3[nH]c3ccccc34)CC2)nc1
IC50 [1]: 10.7 µM | IC50 [2]: 11.6 µM | inhibition at 3 h, 10 µM [3]: > 25% | inhibition at 2 h, 10 µM [4]: > 25% | inhibition at 10 µM [5]: 30% | IC50 [6]: 0.345 µM | inhibition at 0.5 h, 10 µM [7]: > 25% | inhibition at 3 h, 10 µM [8]: 60%

O=C(c1ccco1)N1CCN(c2ncnc3c2[nH]c2ccccc23)CC1
IC50 [2]: 6.06 µM | inhibition at 3 h, 10 µM [3]: > 25% | inhibition at 2 h, 10 µM [4]: > 25% | inhibition at 10 µM [5]: 30% | IC50 [6]: 0.169 µM | inhibition at 0.5 h, 10 µM [7]: > 25% | inhibition at 3 h, 10 µM [8]: 60%

CCOc1ccc(-n2cc(C#N)c3ncnc(N4CCN(Cc5ccccc5)CC4)c32)cc1
IC50 [1]: 7.29 µM | inhibition at 3 h, 10 µM [3]: > 25% | inhibition at 2 h, 10 µM [4]: > 25% | IC50 [6]: 0.859 µM | inhibition at 0.5 h, 10 µM [7]: > 25%

N#Cc1cn(Cc2ccccc2)c2c(N3CCN(CCc4c[nH]c5ccccc45)CC3)ncnc12
IC50 [1]: 4.48 µM | IC50 [2]: 4.07 µM | inhibition at 3 h, 10 µM [3]: > 25% | inhibition at 2 h, 10 µM [4]: > 25% | IC50 [6]: 0.405 µM | inhibition at 0.5 h, 10 µM [7]: > 25%
